Active and inactive are the calls of the source. No cut-off for these calls is given here.
Columns and labels:
[1] = system: K562; assay: Antiproliferative activity against human K562 cells assessed as reduction in cell viability after 48 hrs by MTT assay; assay type: functional, cell-based; details: K562, 48 h
Procedure, shortened: (§1)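 MCF-7, K562, A549 and HT-29 lines were seeded in 96-well plates and kept overnight at 37 °C, 5% CO2, 95% humidity. They were then exposed to six concentrations (100 to 2.5) for 48 h. After PBS washes, MTT was added for 4 h at 37 °C and formazan was dissolved in DMSO. Absorbance was read at 570 nm. Survival is mean OD of treated wells over the negative control, and IC50 was derived from that.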

[2] = system: A549; assay: Antiproliferative activity against human A549 cells assessed as reduction in cell viability after 48 hrs by MTT assay; assay type: functional, cell-based; details: A549, 48 h; procedure, shortened: as §1
[3] = system: MCF7; assay: Antiproliferative activity against human MCF7 cells assessed as reduction in cell viability after 48 hrs by MTT assay; assay type: functional, cell-based; details: MCF7, 48 h; procedure, shortened: as §1
[4] = species: Gallus gallus; assay: Inhibition of angiogenesis in chicken chorioallantoic membrane assessed as reduction in number of branching capillaries at 1 to 10 ug/ul after 12 days in presence of human VEGF by stereomicroscopic analysis; details: Embryo, dose 1-10 µg/microl, time 12.0 day
[5] = system: HT-29; assay: Antiproliferative activity against human HT-29 cells assessed as reduction in cell viability after 48 hrs by MTT assay; assay type: functional, cell-based; details: HT-29, 48 h; procedure, shortened: as §1

Structure (SMILES): O=C1NC(=O)/C(=C\c2ccc(OCC(=O)N3N=C(c4ccc(F)cc4)CC3c3ccco3)cc2)S1 (stereo not given)
- IC50 [1]: 46.3 µM
- IC50 [2]: 19.5 µM
- IC50 [3]: 28.4 µM
- inhibition [4]: Active
- IC50 [5]: 18.8 µM
